Assay outcomes from PubChem.
In the library only some 1.4% were active in any assay of this set; here they are far more common.
APJ antag: antagonists of human apelin receptor APJ, primary screen, CHO-K1 cells, beta-arrestin complementation, luminescence. P35414. hit rate 0.32% among 330,000. inhibition, % at 20 µM. AID 2521, 2010;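 active = inhibition above about 40% at 20 µM, limit read from the data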;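 note: cells challenged with 10 nM apelin-13 agonist together with compound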
Target sequence (P35414 whole entry, looked up): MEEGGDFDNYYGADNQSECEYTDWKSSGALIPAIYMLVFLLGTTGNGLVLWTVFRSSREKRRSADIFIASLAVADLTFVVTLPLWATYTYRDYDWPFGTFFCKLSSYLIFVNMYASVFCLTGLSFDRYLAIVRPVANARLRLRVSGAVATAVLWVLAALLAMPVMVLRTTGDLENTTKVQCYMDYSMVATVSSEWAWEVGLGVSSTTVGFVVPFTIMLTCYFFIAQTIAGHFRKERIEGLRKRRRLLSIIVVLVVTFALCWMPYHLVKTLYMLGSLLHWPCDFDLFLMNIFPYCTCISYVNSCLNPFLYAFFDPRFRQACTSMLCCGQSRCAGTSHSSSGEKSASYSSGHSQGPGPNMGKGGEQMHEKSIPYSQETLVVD
APOBEC3G inh: APOBEC3G DNA deaminase inhibitors, primary screen, biochemical, fluorescence, single-stranded DNA substrate, uHTS | recombinant A3G, ssDNA deamination FAM/TAMRA fluorescence | inhibition, % at 20 µM | hit rate 0.28% among 330,000 | AID 493012, 2011;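 active = inhibition of at least 40% at 20 µM, with no more than 30% in the related APOBEC3A deaminase screen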
A3A deaminase: APOBEC3A ssDNA deaminase inhibitors, primary screen, selectivity assay for APOBEC3G inhibitor project, biochemical, FAM/TAMRA oligo cleavage fluorescence. inhibition, % at 20 µM. hit rate 0.41% among 330,000. recombinant A3A, FAM/TAMRA ssDNA deamination fluorescence. DNA dC->dU-editing enzyme APOBEC-3A (Homo sapiens), P31941;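 active = at least 40% inhibition at 20 µM here, with at most 30% in a related deaminase screen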
Target sequence (P31941 whole entry, looked up): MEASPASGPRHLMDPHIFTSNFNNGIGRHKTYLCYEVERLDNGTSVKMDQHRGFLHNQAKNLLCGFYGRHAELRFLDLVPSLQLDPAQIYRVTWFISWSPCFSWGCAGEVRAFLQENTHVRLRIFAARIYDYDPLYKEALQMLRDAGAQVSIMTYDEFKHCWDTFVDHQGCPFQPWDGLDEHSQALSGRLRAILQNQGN
CXCR6 block: CXCR6 receptor inhibitors, primary screen, cell-based, beta-arrestin, luminescence, CHO-K1 PathHunter, 1536-well; C-X-C chemokine receptor type 6 (Homo sapiens), O00574; inhibition, % at 20 µM; hit rate 0.36% among 360,000; AID 602244, 2012; in the data active = inhibition above about 34%, passing the limit was not always enough;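 note: antagonist mode with CXCL16 agonist at 10 nM final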
APJ ag: agonists of human apelin receptor APJ, primary screen, CHO-K1 cells, PathHunter beta-arrestin, luminescence; 0% DMSO wells, 100% apelin; activation, % at 20 µM; hit rate 0.11% among 330,000; AID 2520, 2010;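 active = activation more than six SD over the plate average, tested at 20 µM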
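Material: CHO-K1 APJ beta-arrestin complementation cell line; Input: cell density 1000 per well; Incubation: compound stimulation 90 min at 25 °C, detection 60 min; Signal: luminescence from split beta-galactosidase complementation, Galacton Star/Emerald II substrate; Controls: DMSO-only wells as negative, 10 nM Apelin-13 as positive control.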
CCR6 antagonist: CCR6 receptor antagonists, primary screen, cell-based, CHO-K1, luminescence, beta-arrestin, uHTS; AID 493098, 2011; inhibition, % at 20 µM; hit rate 0.49% among 340,000; CHO-K1 CCR6 PathHunter beta-arrestin, CCL20-stimulated; C-C chemokine receptor type 6 (Homo sapiens), P51684;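 active = compounds whose inhibition of the agonist-driven luminescence signal at 20 µM reaches about 50%, limit read from the data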;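 note: cells stimulated with CCL20 at 14 nM final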
APJ antag conf: APJ antagonists blocking beta-arrestin recruitment, confirmation, cell-based, luminescence, single concentration, uHTS hits; shares compounds with APJ antag; antagonist mode; inhibition, % at 20 µM; hit rate 66% among 950; in the data active = inhibition above about 50%
Each line names hits and unclear results; the compound was inactive in the other large screens (follow-up assays come after a bar, where shown).

COc1ccc(S(=O)(=O)N(CC(=O)Nc2ccc3c(c2)OCO3)c2ccccc2OC)cc1	none
O=[N+]([O-])c1ccc(N/N=C/c2c[nH]c3ccccc23)cc1	APJ antag 43, CCR6 antagonist 58 | APJ antag conf 79
Cc1ccc(C(C[N+](=O)[O-])n2nc(C)cc2C)cc1 (stereo unspecified)	none
O=C(CNC(=O)c1ccccc1)N=Nc1c(O)[nH]c2ccc(Br)cc12	none
CN(C)c1ccc(/C=C2\C(=N)N3N=C(CC(=O)N4CCCCC4)SC3=NC2=O)cc1	none
COc1ccc(-c2nn3c(COc4ccccc4)nnc3s2)cc1OC	none
Cc1ccc(OC(=O)N(C)C[C@H]2OCc3cn(nn3)CCCC(=O)N([C@H](C)CO)C[C@@H]2C)cc1	none (no result: APJ antag, APOBEC3G inh, A3A deaminase, APJ ag, CCR6 antagonist)
Cc1c(Cl)cccc1NC(=S)NNc1ncc(C(F)(F)F)cc1Cl	APJ antag 72, CXCR6 block 53, CCR6 antagonist 87 | APJ antag conf 117
CCN(CC)CCSc1nnc(Nc2ccccc2)n1-c1ccccc1	APJ antag 51 | APJ antag conf inactive
COc1cccc2sc(Nc3nnc(-c4cccs4)o3)nc12	APJ antag 42 | APJ antag conf inactive
O=C(O)CCn1cc(-c2ccc(F)cc2)nc1-c1ccncc1	none
CCCCN(C)CCNC(=O)CN1C(=O)CSc2ccc(S(=O)(=O)N3CCCCC3)cc21	APJ antag 49 | APJ antag conf inactive
O=C(N/N=C/c1ccc([N+](=O)[O-])o1)C(=O)Nc1ccc(C(=O)O)cc1	none
O=c1c2cc(Br)ccc2[nH]c(=S)n1Cc1ccccn1	APJ antag 59, CXCR6 block 51, CCR6 antagonist 56 | APJ antag conf 93
O=C(NN1C(=O)/C(=C/c2ccc(O)c(O)c2)SC1=S)c1ccccc1	APJ antag 48, CXCR6 block 52, CCR6 antagonist 64 | APJ antag conf 106
O=C(Nc1ccccc1N1CCN(C(=O)c2ccccc2)CC1)c1ccccc1Cl	APJ antag 80 | APJ antag conf inactive
CCOC(=O)c1sc(N/N=C/c2cccc(C)c2)nc1C	none
Cc1ccc(-n2c(N)c(C(=O)NCc3ccco3)sc2=S)cc1	none
CCCNc1c(N)c(=O)oc2ccccc12	APJ antag 56 | APJ antag conf inactive
COc1cc(NCCCn2cnc3c(OCc4ccccc4)ncnc32)cc(OC)c1OC	none (no result: APJ antag, APOBEC3G inh, A3A deaminase, APJ ag)
Cc1nn(-c2nc3ccccc3[nH]2)c(N)c1-c1ccc(Cl)cc1	APJ antag 46 | APJ antag conf inactive
CCC(=O)Nc1nnc(SCC(=O)NCC2CCCO2)s1 (stereo unspecified)	none
O=[N+]([O-])c1ccccc1N/N=C/c1c[nH]c2ccccc12	APJ antag 44 | APJ antag conf 104
CCOc1ccc(S(=O)(=O)NCCC(=O)NCc2ccc(OC)c(OC)c2)cc1	none
O=S1(=O)c2ccccc2N=NN1Cc1ccc(Cl)c(Cl)c1	none (no result: CXCR6 block, CCR6 antagonist)
COc1ccc(NC(=O)c2cc(C3CCCCN3C(=O)OCc3ccccc3)on2)c(C)c1 (stereo unspecified)	none (no result: APJ antag, APOBEC3G inh, A3A deaminase, APJ ag, CCR6 antagonist)
CC(C)[C@H](NC(=O)c1ccccc1F)C(=O)NCCc1ccccc1	none
CN(C)c1ccc(/C=C2\C(=N)N3C(=NC2=O)Sc2cc(S(C)(=O)=O)ccc23)cc1	APJ antag 53 (no result: CXCR6 block, CCR6 antagonist) | APJ antag conf inactive
CCOCCOC(=O)C1=C(C)NC2=C(C(=O)CC(c3cccs3)C2)C1c1ccsc1 (stereo unspecified)	APJ antag 45 | APJ antag conf 57
O=C(COc1ccc(Br)cc1)NCCNC(=O)c1ccncc1	none
CCCCS(=O)(=O)/C=C\C=C/S(=O)(=O)CCCC	APJ antag 69, CXCR6 block 78, CCR6 antagonist 81 | APJ antag conf 89
CCC(=O)N1CC2(CC(c3cccc(NC(=O)CC(c4ccccc4)c4ccccc4)c3)=NO2)C[C@H]1C(N)=O (stereo partly specified)	none
NS(=O)(=O)c1ccc(NNC(=O)c2ccc(Br)o2)c([N+](=O)[O-])c1	APJ antag 52, CCR6 antagonist 69 | APJ antag conf 82
CC(C)C(NC(=O)c1ccc(C(C)(C)C)cc1)C(=O)NCc1ccccn1 (stereo unspecified)	APJ antag 41 | APJ antag conf inactive
N=C1/C(=C/c2ccc(-c3cccc(C(=O)O)c3)o2)C(=O)N=C2SC=C(c3ccccc3)N12	APJ antag 40, CCR6 antagonist 57 | APJ antag conf 53
Cc1cccc(N2CCN(C(=O)c3cc4c(=O)n(C)c5ccccc5c4n3C)CC2)c1C	none
COc1cc(/C=C(\C#N)c2nc3ccccc3s2)cc([N+](=O)[O-])c1O	APJ antag 51, CXCR6 block 44, CCR6 antagonist 60 | APJ antag conf 88
N#CC(c1ccc(Cl)cc1)c1ccc2c(C(F)(F)F)cc(C(F)(F)F)nc2n1 (stereo unspecified)	APJ antag 47, CXCR6 block 45, CCR6 antagonist 56 | APJ antag conf 76
CC1=CC(C)(C)N(S(=O)(=O)c2ccc(C)cc2)c2ccc(C)cc21	none
CCNc1c(N)c(=O)oc2ccccc12	none
CCC(C)NC(=O)[C@H]1N2C(=O)c3c(ccc(OC)c3OC)C2SC1(C)C (stereo partly specified)	none
Cc1c2ccccc2nc2ccccc12	none
CC(C)N1CCc2c(sc(NC(=O)c3cc(-c4cccs4)nc4ccccc34)c2C(N)=O)C1	APJ antag 46, CCR6 antagonist 62 | APJ antag conf 65
CCCc1nc2c(C)cc(Br)cn2c1Cc1ccc(OC)cc1C	none (no result: APJ antag, APOBEC3G inh, A3A deaminase, APJ ag, CCR6 antagonist)
CCOC(=O)c1c(NC(=O)c2ccco2)n(C2CCCCC2)c2nc3ccccc3nc12	APJ antag 58 | APJ antag conf inactive
CCOC(=O)C(=CN(CCc1ccccc1)CC(=O)OC)C(=O)OCC	none
O=C(COC(=O)CNC(=O)c1cccc([N+](=O)[O-])c1)Nc1cccc(S(=O)(=O)N2CCCC2)c1	none
